Laboratory results taken from ChEMBL document CHEMBL3612040, “Discovery of Selective Small Molecule Inhibitors of Monoacylglycerol Acyltransferase 3” (J Med Chem, 2015).
Calls of active or inactive are those of the source. No cut-off for these calls is given here.

Legend:
[1] = Cmax in mouse at 5 mg/kg, po; assay type: ADME, organism-based; design: dose 5 mg/kg, route oral; settings: in vivo
[2] = target: Cytochrome P450 2D6 (Homo sapiens, UniProt P10635); test: Inhibition of human CYP2D6; assay type: ADME
[3] = Oral bioavailability in mouse at 5 mg/kg; assay type: ADME, organism-based; settings: in vivo
[4] = target: T1, Diacylglycerol O-acyltransferase 2 (Homo sapiens, UniProt Q96PD7); test: Inhibition of DGAT2 (unknown origin) using [1-14C]decanoyl-CoA and didecanoyl-sn-glycerol substrates incubated for 40 mins
T1 sequence (Q96PD7 whole entry): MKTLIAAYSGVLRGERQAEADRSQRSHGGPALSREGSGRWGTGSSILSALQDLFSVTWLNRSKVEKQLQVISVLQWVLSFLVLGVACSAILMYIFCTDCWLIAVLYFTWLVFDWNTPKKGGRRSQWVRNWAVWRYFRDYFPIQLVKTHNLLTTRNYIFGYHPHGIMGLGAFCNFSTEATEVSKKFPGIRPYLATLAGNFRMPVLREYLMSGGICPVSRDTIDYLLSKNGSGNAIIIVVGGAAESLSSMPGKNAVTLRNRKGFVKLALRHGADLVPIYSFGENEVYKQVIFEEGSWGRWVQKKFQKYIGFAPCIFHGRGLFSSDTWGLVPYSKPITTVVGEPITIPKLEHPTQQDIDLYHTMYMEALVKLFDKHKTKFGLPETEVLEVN
In short: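 DGAT2 membrane fraction (0.01 mg/mL) in 100 mM Hepes-NaOH pH 7.4, 20 mM MgCl2, 200 nM MAFP. Compound first held 20 min with 0.04% fatty-acid-free BSA, then preincubated 120 min at RT with enzyme. Started with 30 µM [1-14C]decanoyl-CoA and 125 µM 1,2-didecanoyl-sn-glycerol; ran 40 min at RT, acid-stopped. Labelled TAG read by scintillation after phase partitioning.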

[5] = tested on: Salmonella typhimurium; test: Genotoxicity in Salmonella typhimurium by Amest test; assay type: toxicity, organism-based; settings: salmonella enterica subsp. enterica serovar typhimurium
[6] = Genotoxicity in micronucleus (unknown origin) by micronucleus assay
[7] = target: T2, Cytochrome P450 2C8 (Homo sapiens, UniProt P10632); test: Inhibition of human CYP2C8; assay type: ADME
T2 sequence (P10632 whole entry): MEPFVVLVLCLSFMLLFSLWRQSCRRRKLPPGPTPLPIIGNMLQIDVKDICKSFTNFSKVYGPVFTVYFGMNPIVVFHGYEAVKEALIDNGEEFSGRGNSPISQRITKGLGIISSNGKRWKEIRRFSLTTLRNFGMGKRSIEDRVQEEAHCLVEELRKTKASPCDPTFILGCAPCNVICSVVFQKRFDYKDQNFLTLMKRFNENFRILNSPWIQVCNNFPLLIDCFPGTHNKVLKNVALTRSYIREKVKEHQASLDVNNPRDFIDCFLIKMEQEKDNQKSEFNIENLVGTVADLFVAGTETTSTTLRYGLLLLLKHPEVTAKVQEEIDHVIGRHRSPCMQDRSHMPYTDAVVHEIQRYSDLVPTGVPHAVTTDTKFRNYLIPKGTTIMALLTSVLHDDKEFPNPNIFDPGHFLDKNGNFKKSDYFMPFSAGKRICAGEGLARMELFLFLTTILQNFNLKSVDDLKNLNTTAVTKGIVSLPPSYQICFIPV

[8] = Volume of distribution in mouse at 1 mg/kg, iv; assay type: ADME, organism-based; settings: in vivo
In short: (§1)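 Single 1 mg/kg intravenous dose in mice; systemic clearance, volume of distribution and effective half-life derived from plasma pharmacokinetics.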

[9] = tested on: Mus musculus; test: (§2) Effect on incorporation of glycerol-d8 into triolein in wild type mouse by measuring atom percent excess at 200 mg/kg, po dosed 1 hr before of 100 mg/kg, iv glycerol-d8 and measured 30 mins post glycerol-d8 dosing by LC-MS method; assay type: functional, organism-based
In short: (§3)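 Fed mice (wild type or human MOGAT3 transgenic), studied 8 AM–12 PM. Oral dosing in 0.5% methyl cellulose in saline, alone or with DGAT1 inhibitor (30 mg/kg) and DGAT2 inhibitor (10 mg/kg). After 1 h, 100 mg/kg uniformly labelled D8-glycerol (10 mg/mL in saline) given by tail vein. EDTA plasma taken 30 min later; D5-glycerol enrichment in triolein (18:1/18:1/18:1) measured by LC/MS, reported as mean atom percent excess ± SE.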

[10] = tested on: Mus musculus; test: as §2, with “dosing and co-treated with 30 mg/kg for DGAT1 inhibitor-12 and 10 mg/kg for DGAT2 inhibitor-13” for “dosing”; assay type: functional, organism-based
In short: (§4)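 Fed mice (wild type or human MOGAT3 transgenic) were studied between 8 AM and 12 PM. Inhibitors were given orally in 0.5% methyl cellulose in saline. After 1 h, D8-glycerol (10 mg/mL in saline) was injected into the tail vein. Blood was taken into EDTA 30 min later and plasma lipids extracted. D5-glycerol in triolein (18:1/18:1/18:1) was measured by LC/MS as atom percent excess, mean ± SE.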

[11] = tested on: Mus musculus; test: (§5) In-vivo inhibition of MGAT3-mediated TAG synthesis in human MGAT3 transgenic mouse assessed as reduction in incorporation of glycerol-d8 in to triolein expressed as atom percent excess at 200 mg/kg, po dosed 1 hr before of 100 mg/kg, iv glycerol-d8 and measured 30 mins post glycerol-d8 dosing by LC-MS method; assay type: functional, organism-based; in short: as §3
[12] = Intrinsic clearance in human liver microsomes; assay type: ADME; settings: read-out: CLH
[13] = Half life in mouse at 1 mg/kg, iv; assay type: ADME, organism-based; settings: in vivo; in short: as §1
[14] = target: Cytochrome P450 3A4 (Homo sapiens, UniProt P08684); test: Inhibition of human CYP3A4; assay type: ADME
[15] = target: T3, Cytochrome P450 1A2 (Homo sapiens, UniProt P05177); test: Inhibition of human CYP1A2; assay type: ADME
T3 sequence (P05177 whole entry): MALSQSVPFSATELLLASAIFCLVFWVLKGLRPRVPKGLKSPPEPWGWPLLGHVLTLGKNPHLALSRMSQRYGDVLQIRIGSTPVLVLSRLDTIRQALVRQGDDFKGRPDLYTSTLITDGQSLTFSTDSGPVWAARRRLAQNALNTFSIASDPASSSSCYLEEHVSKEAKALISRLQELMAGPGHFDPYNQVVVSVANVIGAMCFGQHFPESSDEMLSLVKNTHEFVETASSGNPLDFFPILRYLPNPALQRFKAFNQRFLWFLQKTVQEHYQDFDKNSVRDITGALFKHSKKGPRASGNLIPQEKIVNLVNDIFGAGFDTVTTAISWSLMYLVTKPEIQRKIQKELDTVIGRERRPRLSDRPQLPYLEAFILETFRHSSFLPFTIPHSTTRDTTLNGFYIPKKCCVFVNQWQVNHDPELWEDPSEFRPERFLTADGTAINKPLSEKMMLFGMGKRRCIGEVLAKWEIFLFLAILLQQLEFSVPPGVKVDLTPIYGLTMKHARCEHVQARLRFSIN

[16] = target: T4, Diacylglycerol O-acyltransferase 1 (Homo sapiens, UniProt O75907); test: Inhibition of DGAT1 (unknown origin) assessed as effect on incorporation of [1-14C]decanoyl moiety into TG using [1-14C]decanoyl-CoA and 1,2-didecanoyl-sn-glycerol as substrates
T4 sequence (O75907 whole entry): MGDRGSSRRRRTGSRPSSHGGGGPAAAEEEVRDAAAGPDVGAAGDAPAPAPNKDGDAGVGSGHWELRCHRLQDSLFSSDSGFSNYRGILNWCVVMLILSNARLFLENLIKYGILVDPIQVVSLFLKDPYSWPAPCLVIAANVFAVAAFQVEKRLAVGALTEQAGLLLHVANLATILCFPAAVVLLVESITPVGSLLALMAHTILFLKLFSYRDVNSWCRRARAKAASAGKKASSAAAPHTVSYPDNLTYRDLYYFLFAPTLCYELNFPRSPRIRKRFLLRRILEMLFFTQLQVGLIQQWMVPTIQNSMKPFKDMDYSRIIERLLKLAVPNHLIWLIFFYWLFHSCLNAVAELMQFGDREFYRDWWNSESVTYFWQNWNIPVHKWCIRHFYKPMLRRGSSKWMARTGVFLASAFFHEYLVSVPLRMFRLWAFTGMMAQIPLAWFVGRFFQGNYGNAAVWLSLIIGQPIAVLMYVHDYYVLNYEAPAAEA

[17] = tested on: HepG2; test: Toxicity in human HepG2 cells up to 300 uM incubated for 72 hrs; assay type: cell-based; settings: hepg2, 72 h
In short: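 HepG2 cells incubated with compound up to 300 µM for 72 hours.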

[18] = Apparent permeability in RRCK cells; assay type: ADME, cell-based, Canis lupus familiaris, MDCKII-LE; settings: dog, MDCK
[19] = AUClast in mouse at 5 mg/kg, po; assay type: ADME, organism-based; design: dose 5 mg/kg, route oral, time 0 - last; settings: in vivo
[20] = Lipophilicity, logD of the compound at pH 7.4; assay type: physicochemical; settings: buffer
In short: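 Shake-flask octanol:water partition at pH 7.4, with MS analysis of samples.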

[21] = target: Voltage-gated inwardly rectifying potassium channel KCNH2 (Homo sapiens, UniProt Q12809); test: Inhibition of human ERG
[22] = target: T5, Cytochrome P450 2C9 (Homo sapiens, UniProt P11712); test: Inhibition of human CYP2C9; assay type: ADME
[23] = tested on: Mus musculus; test: as §5, with “dosing and co-treated with 30 mg/kg for DGAT1 inhibitor-12 and 10 mg/kg for DGAT2 inhibitor-13” for “dosing”; assay type: functional, organism-based; in short: as §4
[24] = target: T6, Peroxisome proliferator-activated receptor gamma (Homo sapiens, UniProt P37231); test: Inhibition of PPARgamma (unknown origin)
T6 sequence (P37231 whole entry): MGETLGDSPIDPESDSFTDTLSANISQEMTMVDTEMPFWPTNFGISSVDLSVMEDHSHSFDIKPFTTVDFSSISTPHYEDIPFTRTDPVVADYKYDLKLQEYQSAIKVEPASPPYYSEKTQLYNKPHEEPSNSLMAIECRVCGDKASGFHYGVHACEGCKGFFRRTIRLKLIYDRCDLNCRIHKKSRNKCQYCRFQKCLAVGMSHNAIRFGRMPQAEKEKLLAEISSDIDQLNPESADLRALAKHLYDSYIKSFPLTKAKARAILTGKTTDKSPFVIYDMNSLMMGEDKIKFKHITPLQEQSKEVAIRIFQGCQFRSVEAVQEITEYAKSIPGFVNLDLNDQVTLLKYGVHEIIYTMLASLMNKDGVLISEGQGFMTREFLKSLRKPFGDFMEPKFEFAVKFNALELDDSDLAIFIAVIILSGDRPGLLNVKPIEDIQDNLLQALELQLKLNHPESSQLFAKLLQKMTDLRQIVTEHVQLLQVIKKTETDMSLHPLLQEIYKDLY

[25] = Systemic clearance in mouse at 1 mg/kg, iv; assay type: ADME, organism-based; settings: in vivo; in short: as §1
[26] = tested on: Hepatocyte; test: Drug metabolism in human hepatocytes assessed as compound oxidation; assay type: ADME, cell-based
[27] = target: CYP2C9 (Homo sapiens, UniProt P11712); test: Inhibition of CYP2C9 (unknown origin) at 3 uM; assay type: ADME
[28] = target: T7, CYP2C8 (Homo sapiens, UniProt P10632); test: Inhibition of CYP2C8 (unknown origin) at 3 uM; assay type: ADME
T7 sequence (P10632 whole entry): T2 sequence (P10632 whole entry)

[29] = target: T5, Cytochrome P450 2C9; test: Drug metabolism in human hepatocytes assessed as CYP2C9-mediated compound oxidation; assay type: ADME, cell-based, Hepatocyte

T5 sequence (P11712 whole entry): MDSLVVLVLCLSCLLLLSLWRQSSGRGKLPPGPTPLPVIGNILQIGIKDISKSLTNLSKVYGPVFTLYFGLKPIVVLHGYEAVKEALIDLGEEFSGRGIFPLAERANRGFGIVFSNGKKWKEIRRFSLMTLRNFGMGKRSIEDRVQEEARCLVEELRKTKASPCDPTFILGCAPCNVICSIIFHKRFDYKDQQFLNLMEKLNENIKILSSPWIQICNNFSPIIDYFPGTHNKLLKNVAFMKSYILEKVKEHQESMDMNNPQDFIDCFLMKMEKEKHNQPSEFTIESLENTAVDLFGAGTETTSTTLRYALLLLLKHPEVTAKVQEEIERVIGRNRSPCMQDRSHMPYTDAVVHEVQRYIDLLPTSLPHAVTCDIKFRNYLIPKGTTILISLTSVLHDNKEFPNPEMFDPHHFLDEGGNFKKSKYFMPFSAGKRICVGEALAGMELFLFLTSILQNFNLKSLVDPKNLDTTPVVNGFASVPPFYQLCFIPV
Chain of Voltage-gated inwardly rectifying potassium channel KCNH2 (Q12809 whole entry): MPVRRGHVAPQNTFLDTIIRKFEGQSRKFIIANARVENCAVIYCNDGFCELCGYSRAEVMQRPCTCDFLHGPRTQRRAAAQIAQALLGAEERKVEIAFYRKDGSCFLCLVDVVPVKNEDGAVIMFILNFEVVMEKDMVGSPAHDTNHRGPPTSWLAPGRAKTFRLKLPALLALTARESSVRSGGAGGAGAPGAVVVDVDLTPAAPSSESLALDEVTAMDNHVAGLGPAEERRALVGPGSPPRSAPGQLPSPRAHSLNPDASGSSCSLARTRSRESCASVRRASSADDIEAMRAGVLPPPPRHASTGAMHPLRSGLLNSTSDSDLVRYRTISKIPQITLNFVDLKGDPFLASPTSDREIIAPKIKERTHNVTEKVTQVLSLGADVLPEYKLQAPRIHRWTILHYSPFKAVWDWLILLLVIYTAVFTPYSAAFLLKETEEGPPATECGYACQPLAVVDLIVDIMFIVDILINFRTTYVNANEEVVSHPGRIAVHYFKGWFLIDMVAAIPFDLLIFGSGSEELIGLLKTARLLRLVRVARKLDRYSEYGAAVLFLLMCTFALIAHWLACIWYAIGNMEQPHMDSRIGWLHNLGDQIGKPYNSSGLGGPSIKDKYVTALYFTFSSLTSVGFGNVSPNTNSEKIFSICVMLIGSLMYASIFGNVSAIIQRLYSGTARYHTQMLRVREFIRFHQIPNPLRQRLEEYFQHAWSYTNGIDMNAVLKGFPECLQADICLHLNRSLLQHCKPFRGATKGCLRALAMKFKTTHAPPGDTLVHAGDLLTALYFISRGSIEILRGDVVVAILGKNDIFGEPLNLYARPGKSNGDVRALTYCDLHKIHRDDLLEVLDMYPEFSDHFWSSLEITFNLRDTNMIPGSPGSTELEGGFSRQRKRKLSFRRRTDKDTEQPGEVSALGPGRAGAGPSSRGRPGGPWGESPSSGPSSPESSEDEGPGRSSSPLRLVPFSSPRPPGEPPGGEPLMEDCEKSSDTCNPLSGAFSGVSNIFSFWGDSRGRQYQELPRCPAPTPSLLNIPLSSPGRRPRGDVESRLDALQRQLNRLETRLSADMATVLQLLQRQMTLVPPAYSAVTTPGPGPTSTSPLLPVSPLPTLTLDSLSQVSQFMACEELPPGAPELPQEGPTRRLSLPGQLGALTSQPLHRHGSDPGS
Chain of CYP2C9 (P11712 whole entry): as the sequence (P11712 whole entry) above
Chain of Cytochrome P450 2D6 (P10635 whole entry): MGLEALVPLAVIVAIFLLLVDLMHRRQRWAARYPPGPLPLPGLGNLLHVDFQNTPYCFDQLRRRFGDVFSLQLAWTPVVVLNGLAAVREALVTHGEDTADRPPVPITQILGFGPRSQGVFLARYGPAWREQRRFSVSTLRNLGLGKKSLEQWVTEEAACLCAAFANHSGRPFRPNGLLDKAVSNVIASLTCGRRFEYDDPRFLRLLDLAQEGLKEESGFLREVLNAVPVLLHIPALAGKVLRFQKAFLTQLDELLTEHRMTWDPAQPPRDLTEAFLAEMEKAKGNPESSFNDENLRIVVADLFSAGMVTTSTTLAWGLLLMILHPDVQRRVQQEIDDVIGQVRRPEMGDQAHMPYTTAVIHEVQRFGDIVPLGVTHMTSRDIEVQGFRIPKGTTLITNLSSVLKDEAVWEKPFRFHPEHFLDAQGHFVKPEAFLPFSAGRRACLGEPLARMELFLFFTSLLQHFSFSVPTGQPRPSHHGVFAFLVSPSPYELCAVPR
Chain of Cytochrome P450 3A4 (P08684 whole entry): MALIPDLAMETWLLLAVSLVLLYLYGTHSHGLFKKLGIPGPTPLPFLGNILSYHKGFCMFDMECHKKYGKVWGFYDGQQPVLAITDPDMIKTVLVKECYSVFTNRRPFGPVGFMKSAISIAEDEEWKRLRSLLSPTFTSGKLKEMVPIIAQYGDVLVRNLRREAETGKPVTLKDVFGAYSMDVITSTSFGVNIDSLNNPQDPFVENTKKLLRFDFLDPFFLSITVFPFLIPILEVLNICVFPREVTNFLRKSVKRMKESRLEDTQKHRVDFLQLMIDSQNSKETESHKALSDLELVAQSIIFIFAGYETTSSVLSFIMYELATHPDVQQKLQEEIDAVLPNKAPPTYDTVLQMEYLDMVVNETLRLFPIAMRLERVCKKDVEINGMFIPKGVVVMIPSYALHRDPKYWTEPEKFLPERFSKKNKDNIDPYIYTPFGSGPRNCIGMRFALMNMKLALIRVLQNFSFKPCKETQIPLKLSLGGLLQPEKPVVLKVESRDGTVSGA

With `COc1cccc(CC(=O)N2Cc3ccc(S(=O)(=O)Nc4cnn(C5CCC5)n4)cc3C2)c1` the Cmax [1] was 9300 ng/mL, the “inhibition (INH)” value [2] was “Not Active” and the bioavailability [3] was 74%. The IC50 [4] was over 100 µM, the Activity [5] was “Non-toxic” and the Activity [6] was “Non-toxic”. The “inhibition (INH)” value [7] was “Not Active”, the Vd [8] was 0.17 L/kg and the Activity [9] was “inactive”. The Activity [10] was “inactive”, the inhibition [11] was “inactive” and the microsomal CLint [12] was 22 µL/min/mg. The half-life [13] was 1.4 h, the “inhibition (INH)” value [14] was “Not Active” and the “inhibition (INH)” value [15] was “Not Active”. For the same molecule, the IC50 [16] was over 50 µM, the Activity [17] was “Non-toxic” and the Papp [18] was 12 ×10⁻⁶ cm/s. The AUC(0-t) [19] was 27000 ng·h/mL, the logD [20] was 1.7 and the “inhibition (INH)” value [21] was “Not Active”. For the same molecule, the “inhibition (INH)” value [22] was “Not Active”, the inhibition [23] was “Active” and the IC50 [24] was 4 µM. The clearance [25] was 1.4 mL/min/kg.
Molecule `COc1cccc(CC(=O)N2Cc3ccc(S(=O)(=O)Nc4cnn(C5COC5)n4)cc3C2)c1` has a microsomal CLint [12] of under 8 µL/min/mg, a Papp [18] of 3 ×10⁻⁶ cm/s and a logD [20] of 0.2.
Work on `COc1cccc(CC(=O)N2Cc3ccc(S(=O)(=O)Nc4cnn(C)n4)cc3C2)c1` yielded a microsomal CLint [12] of under 8 µL/min/mg, a Papp [18] of 1 ×10⁻⁶ cm/s and a logD [20] of 0.2.
With `COc1cccc(CC(=O)N2Cc3ccc(S(=O)(=O)Nc4cnn(C5CCOCC5)n4)cc3C2)c1` the microsomal CLint [12] was under 8 µL/min/mg, the Stability [26] was “Stable” and the Papp [18] was 5 ×10⁻⁶ cm/s. The logD [20] was 0.9.
For `COc1cccc(CC(=O)N2Cc3ccc(S(=O)(=O)Nc4cnn(-c5ccccc5)n4)cc3C2)c1`, the microsomal CLint [12] was 273 µL/min/mg, the inhibition at 3 µM [27] was 88% and the Drug metabolism [26] was “metabolite_detected”. The inhibition at 3 µM [28] was 48%, the Drug metabolism [29] was “metabolite_detected” and the Papp [18] was 15 ×10⁻⁶ cm/s. It also gave a logD [20] of 2.3.
